Reference: ChEMBL document CHEMBL2086252, “Syntheses and evaluation of anticonvulsant activity of novel branched alkyl carbamates” (J Med Chem, 2012)
The source made the active and inactive calls. No cut-off for these calls is given here.

Columns and labels:
Mus musculus [1] = experiment: Protective index, ratio of TD50 for ip dosed albino CF1 mouse by rotarod test to ED50 for ip dosed albino CF1 mouse by 6 Hz psychomotor seizure test; format: functional
How it was run: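 Protective index calculated as TD50/ED50, with TD50 and ED50 taken from the same species and dosing route.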

Mus musculus [2] = experiment: Anticonvulsant activity in albino CF1 mouse assessed as protection against subcutaneous metrazol-induced seizures at 30 mg/kg, ip after 0.5 hrs; format: functional, organism-based; set-up: dose 30 mg/kg
How it was run: (§1)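 Mice dosed ip at 30, 100 or 300 mg/kg, then tested 0.5 h and 4 h after administration in the MES or scMet test. Protection was recorded as animals protected over animals tested. Neurotoxicity was recorded as motor impairment or sedation, as animals affected over animals tested.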

Mus musculus [3] = experiment: Anticonvulsant activity in albino CF1 mouse assessed as protection against subcutaneous metrazol-induced seizures at 100 mg/kg, ip after 0.5 hrs; format: functional, organism-based; set-up: dose 100 mg/kg; how it was run: as §1
Mus musculus [4] = experiment: Anticonvulsant activity in albino CF1 mouse assessed as protection against subcutaneous metrazol-induced seizures at 30 mg/kg, ip after 4 hrs; format: functional, organism-based; set-up: dose 30 mg/kg; how it was run: as §1
Mus musculus [5] = experiment: Anticonvulsant activity in albino CF1 mouse assessed as protection against subcutaneous metrazol-induced seizures at 100 mg/kg, ip after 4 hrs; format: functional, organism-based; set-up: dose 100 mg/kg; how it was run: as §1
Mus musculus [6] = experiment: Anticonvulsant activity in albino CF1 mouse assessed as protection against subcutaneous metrazol-induced seizures at 300 mg/kg, ip after 4 hrs; format: functional, organism-based; set-up: dose 300 mg/kg; how it was run: as §1
Mus musculus [7] = experiment: Anticonvulsant activity in albino CF1 mouse assessed as protection against maximal electroshock-induced seizures at 30 mg/kg, ip after 0.5 hrs; format: functional, organism-based; set-up: dose 30 mg/kg; how it was run: as §1
Mus musculus [8] = experiment: Anticonvulsant activity in albino CF1 mouse assessed as protection against maximal electroshock-induced seizures at 100 mg/kg, ip after 0.5 hrs; format: functional, organism-based; set-up: dose 100 mg/kg; how it was run: as §1
Mus musculus [9] = experiment: Anticonvulsant activity in albino CF1 mouse assessed as protection against maximal electroshock-induced seizures at 30 mg/kg, ip after 4 hrs; format: functional, organism-based; set-up: dose 30 mg/kg; how it was run: as §1
Mus musculus [10] = experiment: Anticonvulsant activity in albino CF1 mouse assessed as protection against maximal electroshock-induced seizures at 100 mg/kg, ip after 4 hrs; format: functional, organism-based; set-up: dose 100 mg/kg; how it was run: as §1
Mus musculus [11] = experiment: Anticonvulsant activity in albino CF1 mouse assessed as protection against maximal electroshock-induced seizures at 300 mg/kg, ip after 4 hrs; format: functional, organism-based; set-up: dose 300 mg/kg; how it was run: as §1
Mus musculus [12] = experiment: Neurotoxicity in albino CF1 mouse assessed as minimal motor impairment at 30 mg/kg, ip after 0.5 hrs by rotarod test; format: toxicity, organism-based; set-up: dose 30 mg/kg, route intraperitoneal; details: in vivo; how it was run: as §1
Mus musculus [13] = experiment: Neurotoxicity in albino CF1 mouse assessed as minimal motor impairment at 100 mg/kg, ip after 0.5 hrs by rotarod test; format: toxicity, organism-based; set-up: dose 100 mg/kg, route intraperitoneal; details: in vivo; how it was run: as §1
Mus musculus [14] = experiment: Neurotoxicity in albino CF1 mouse assessed as minimal motor impairment at 30 mg/kg, ip after 4 hrs by rotarod test; format: toxicity, organism-based; set-up: dose 30 mg/kg, route intraperitoneal; details: in vivo; how it was run: as §1
Mus musculus [15] = experiment: Neurotoxicity in albino CF1 mouse assessed as minimal motor impairment at 100 mg/kg, ip after 4 hrs by rotarod test; format: toxicity, organism-based; set-up: dose 100 mg/kg, route intraperitoneal; details: in vivo; how it was run: as §1
Mus musculus [16] = experiment: Neurotoxicity in albino CF1 mouse assessed as minimal motor impairment at 300 mg/kg, ip after 4 hrs by rotarod test; format: toxicity, organism-based; set-up: dose 300 mg/kg, route intraperitoneal; details: in vivo; how it was run: as §1
Rattus norvegicus [17] = experiment: Anticonvulsant activity in Sprague-Dawley albino rat assessed as protection against maximal electroshock-induced seizures at 30 mg/kg, po after 15 mins; format: functional, organism-based; set-up: dose 30 mg/kg
How it was run: (§2)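 Rats dosed orally. Anti-MES protection was scored as animals protected over animals tested at each time after dosing. Neurotoxicity was scored as motor impairment or sedation, as animals affected over animals tested.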

Rattus norvegicus [18] = experiment: Anticonvulsant activity in Sprague-Dawley albino rat assessed as protection against maximal electroshock-induced seizures at 30 mg/kg, po after 30 mins; format: functional, organism-based; set-up: dose 30 mg/kg; how it was run: as §2
Rattus norvegicus [19] = experiment: Anticonvulsant activity in Sprague-Dawley albino rat assessed as protection against maximal electroshock-induced seizures at 30 mg/kg, po after 1 hr; format: functional, organism-based; set-up: dose 30 mg/kg; how it was run: as §2
Rattus norvegicus [20] = experiment: Anticonvulsant activity in Sprague-Dawley albino rat assessed as protection against maximal electroshock-induced seizures at 30 mg/kg, po after 2 hrs; format: functional, organism-based; set-up: dose 30 mg/kg; how it was run: as §2
Rattus norvegicus [21] = experiment: Anticonvulsant activity in Sprague-Dawley albino rat assessed as protection against maximal electroshock-induced seizures at 30 mg/kg, po after 4 hrs; format: functional, organism-based; set-up: dose 30 mg/kg; how it was run: as §2
Rattus norvegicus [22] = experiment: Neurotoxicity in Sprague-Dawley albino rat assessed as minimal motor impairment at 30 mg/kg, po by rotarod test; format: toxicity, organism-based; set-up: dose 30 mg/kg, route oral; details: in vivo; how it was run: as §2
Mus musculus [23] = experiment: Anticonvulsant activity in ip dosed albino CF-1 mouse assessed as protection against 6 Hz psychomotor seizure; format: functional; details: albino CF-1, ip
How it was run: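 Quantitative testing: rats dosed orally or ip in MES and scMet tests, and mice dosed ip, including the 6 Hz (32 mA) psychomotor seizure test. ED50 and TD50 were reported in mg/kg with ranges in parentheses. Protective index was calculated as TD50/ED50.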

Rattus norvegicus [24] = experiment: Anticonvulsant activity in Sprague-Dawley albino rat assessed as protection against pilocarpine-induced status epilepticus at 65 mg/kg, ip; format: functional, organism-based; set-up: dose 65 mg/kg
How it was run: (§3)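 Pilocarpine status epilepticus model in rats. Number and severity of convulsive seizures were observed behaviourally.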

Rattus norvegicus [25] = experiment: Neurotoxicity in pilocarpine-induced status epilepticus Sprague-Dawley albino rat model assessed as minimal motor impairment at 100 mg/kg, ip after 0.25 hr by rotarod test; format: toxicity, organism-based; set-up: dose 100 mg/kg, route intraperitoneal; details: in vivo
Rattus norvegicus [26] = experiment: Neurotoxicity in pilocarpine-induced status epilepticus Sprague-Dawley albino rat model assessed as minimal motor impairment at 300 mg/kg, ip after 0.25 hr by rotarod test; format: toxicity, organism-based; set-up: dose 300 mg/kg, route intraperitoneal; details: in vivo
How it was run: (§4)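 Rat pilocarpine status epilepticus model: test carbamate given at 0 or 30 min after the first observed Racine stage 3 motor seizure, which marks SE onset. Neurotoxicity was scored within the same model.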

Rattus norvegicus [27] = experiment: Neurotoxicity in pilocarpine-induced status epilepticus Sprague-Dawley albino rat model assessed as minimal motor impairment at 30 mg/kg, ip after 0.25 hr by rotarod test; format: toxicity, organism-based; set-up: dose 30 mg/kg, route intraperitoneal; details: in vivo; how it was run: as §4
Rattus norvegicus [28] = experiment: Neurotoxicity in pilocarpine-induced status epilepticus Sprague-Dawley albino rat model assessed as minimal motor impairment at 100 mg/kg, ip after 0.5 hrs by rotarod test; format: toxicity, organism-based; set-up: dose 100 mg/kg, route intraperitoneal; details: in vivo
Rattus norvegicus [29] = experiment: Neurotoxicity in pilocarpine-induced status epilepticus Sprague-Dawley albino rat model assessed as minimal motor impairment at 300 mg/kg, ip after 0.5 hrs by rotarod test; format: toxicity, organism-based; set-up: dose 300 mg/kg, route intraperitoneal; details: in vivo; how it was run: as §4
Rattus norvegicus [30] = experiment: Neurotoxicity in pilocarpine-induced status epilepticus Sprague-Dawley albino rat model assessed as minimal motor impairment at 30 mg/kg, ip after 0.5 hrs by rotarod test; format: toxicity, organism-based; set-up: dose 30 mg/kg, route intraperitoneal; details: in vivo; how it was run: as §4
Rattus norvegicus [31] = experiment: Neurotoxicity in pilocarpine-induced status epilepticus Sprague-Dawley albino rat model assessed as minimal motor impairment at 100 mg/kg, ip after 1 hr by rotarod test; format: toxicity, organism-based; set-up: dose 100 mg/kg, route intraperitoneal; details: in vivo
Rattus norvegicus [32] = experiment: Neurotoxicity in pilocarpine-induced status epilepticus Sprague-Dawley albino rat model assessed as minimal motor impairment at 30 mg/kg, ip after 1 hr by rotarod test; format: toxicity, organism-based; set-up: dose 30 mg/kg, route intraperitoneal; details: in vivo; how it was run: as §4
Rattus norvegicus [33] = experiment: Neurotoxicity in pilocarpine-induced status epilepticus Sprague-Dawley albino rat model assessed as minimal motor impairment at 100 mg/kg, ip after 2 hrs by rotarod test; format: toxicity, organism-based; set-up: dose 100 mg/kg, route intraperitoneal; details: in vivo
Rattus norvegicus [34] = experiment: Neurotoxicity in pilocarpine-induced status epilepticus Sprague-Dawley albino rat model assessed as minimal motor impairment at 30 mg/kg, ip after 2 hrs by rotarod test; format: toxicity, organism-based; set-up: dose 30 mg/kg, route intraperitoneal; details: in vivo; how it was run: as §4
Rattus norvegicus [35] = experiment: Neurotoxicity in pilocarpine-induced status epilepticus Sprague-Dawley albino rat model assessed as minimal motor impairment at 100 mg/kg, ip after 4 hrs by rotarod test; format: toxicity, organism-based; set-up: dose 100 mg/kg, route intraperitoneal; details: in vivo
Rattus norvegicus [36] = experiment: Neurotoxicity in pilocarpine-induced status epilepticus Sprague-Dawley albino rat model assessed as minimal motor impairment at 30 mg/kg, ip after 4 hrs by rotarod test; format: toxicity, organism-based; set-up: dose 30 mg/kg, route intraperitoneal; details: in vivo; how it was run: as §4
Rattus norvegicus [37] = experiment: Anticonvulsant activity in ip dosed Sprague-Dawley albino rat assessed as protection against pilocarpine-induced status epilepticus after 0.5 hrs; format: functional; how it was run: as §3
Rattus norvegicus [38] = experiment: Neurotoxicity in pilocarpine-induced status epilepticus Sprague-Dawley albino rat model assessed as minimal motor impairment at 50 mg/kg, ip after 0.5 hrs by rotarod test; format: toxicity, organism-based; set-up: dose 50 mg/kg, route intraperitoneal; details: in vivo; how it was run: as §4
Rattus norvegicus [39] = experiment: Neurotoxicity in pilocarpine-induced status epilepticus Sprague-Dawley albino rat model assessed as minimal motor impairment at 160 mg/kg, ip after 0.5 hrs by rotarod test; format: toxicity, organism-based; set-up: dose 160 mg/kg, route intraperitoneal; details: in vivo

## CC(C)C(COC(N)=O)C(C)C
Mus musculus [1]
  Ratio TD50/ED50: 3.4
Mus musculus [2]
  Activity: inactive
Mus musculus [3]
  Activity: inactive
Mus musculus [4]
  Activity: inactive
Mus musculus [5]
  Activity: inactive
Mus musculus [6]
  Activity: inactive
Mus musculus [7]
  Activity: inactive
Mus musculus [8]
  Activity: inactive
Mus musculus [9]
  Activity: inactive
Mus musculus [10]
  Activity: inactive
Mus musculus [11]
  Activity: inactive
Mus musculus [12]
  Activity: Non-toxic
Mus musculus [13]
  Activity: Non-toxic
Mus musculus [14]
  Activity: Non-toxic
Mus musculus [15]
  Activity: Non-toxic
Mus musculus [16]
  Activity: Non-toxic
Rattus norvegicus [17]
  Activity: inactive
Rattus norvegicus [18]
  Activity: inactive
Rattus norvegicus [19]
  Activity: inactive
Rattus norvegicus [20]
  Activity: inactive
Rattus norvegicus [21]
  Activity: inactive
Rattus norvegicus [22]
  Activity: Non-toxic
Mus musculus [23]
  ED50: 41 mg/kg
Rattus norvegicus [24]
  Activity: Active
Rattus norvegicus [25]
  Activity: Toxic
Rattus norvegicus [26]
  Activity: Toxic
Rattus norvegicus [27]
  Activity: Non-toxic
Rattus norvegicus [28]
  Activity: Toxic
Rattus norvegicus [29]
  Activity: Toxic
Rattus norvegicus [30]
  Activity: Non-toxic
Rattus norvegicus [31]
  Activity: Non-toxic
Rattus norvegicus [32]
  Activity: Non-toxic
Rattus norvegicus [33]
  Activity: Non-toxic
Rattus norvegicus [34]
  Activity: Non-toxic
Rattus norvegicus [35]
  Activity: Non-toxic
Rattus norvegicus [36]
  Activity: Non-toxic
Rattus norvegicus [37]
  ED50: 94 mg/kg
  ED97: 184 mg/kg
Rattus norvegicus [38]
  Activity: Non-toxic
Rattus norvegicus [39]
  Activity: Toxic
